Measured values from article PMC3374877 (Chembiochem, 2011).
“Also recorded” adds a separate entry of the source. Bridges are numbered along the chain shown (N, C = ends). Where no end group is shown, it is not given here.

Assays:
[1] = system: TLR4 (RAW 264.7 macrophage cells); experiment: Nitric oxide production in RAW 264.7 macrophages, LPS-induced TLR4 activation; format: cell-based; conditions: 50 μM peptide, LPS 50 ng/ml
Summary of the method: (§1)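 RAW 264.7 macrophages were stimulated with the TLR-specific ligand in the presence or absence of 50 μM peptide. Nitric oxide production was the read-out of pathway activation.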

[2] = system: BV2 cells; experiment: Cytotoxicity, trypan blue staining, BV2 cells; format: cell-based
[3] = target: extracellular construct (a.a. 1–632) of human TLR4 (Homo sapiens, UniProt O00206); format: binding; conditions: fluorescence polarization
Chain of extracellular construct (a.a. 1–632) of human TLR4 (O00206 24-632): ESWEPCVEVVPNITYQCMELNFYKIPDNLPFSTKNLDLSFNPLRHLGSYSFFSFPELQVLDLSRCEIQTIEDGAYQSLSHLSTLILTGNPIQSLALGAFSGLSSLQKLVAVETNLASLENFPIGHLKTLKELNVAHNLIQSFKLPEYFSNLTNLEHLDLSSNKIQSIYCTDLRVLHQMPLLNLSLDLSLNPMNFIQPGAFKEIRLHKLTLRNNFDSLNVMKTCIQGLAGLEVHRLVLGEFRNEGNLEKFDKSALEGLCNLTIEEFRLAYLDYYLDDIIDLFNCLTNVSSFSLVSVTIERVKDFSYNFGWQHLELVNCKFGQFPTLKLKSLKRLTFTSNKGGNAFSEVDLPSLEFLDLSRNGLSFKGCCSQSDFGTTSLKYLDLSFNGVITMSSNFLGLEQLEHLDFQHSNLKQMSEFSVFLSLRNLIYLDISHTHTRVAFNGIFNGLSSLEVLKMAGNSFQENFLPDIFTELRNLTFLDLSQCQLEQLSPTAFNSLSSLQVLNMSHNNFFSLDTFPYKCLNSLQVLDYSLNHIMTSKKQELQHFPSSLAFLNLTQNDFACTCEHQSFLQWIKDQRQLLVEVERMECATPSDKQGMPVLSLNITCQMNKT

[4] = system: whole human blood; experiment: Haemolysis in whole human blood; format: cell-based; conditions: concentrations up to 500 μM
[5] = system: TLR2/TLR6 (RAW 264.7 macrophage cells); format: cell-based; conditions: 50 μM peptide, PGN 50 μg/ml
Summary of the method: as §1

[6] = system: TLR4/MD2 complex; conditions: previously reported; cited from earlier work
[7] = system: TLR1/TLR2 (RAW 264.7 macrophage cells); format: cell-based; conditions: 50 μM peptide, Pam3CSK4 250 ng/ml
Summary of the method: as §1

[8] = system: rats; experiment: Behavioural observation after peptide injection; format: in vivo, rat; conditions: rats of the CCI test; intrathecal injection of peptide stock solutions
[9] = system: HEK 293 cells; experiment: Cytotoxicity, trypan blue staining, HEK 293 cells; format: cell-based
[10] = system: RAW 264.7 cells; experiment: Cytotoxicity, trypan blue staining, RAW 264.7 cells; format: cell-based
[11] = system: rats subjected to CCI of the sciatic nerve; experiment: Chronic constriction injury; format: in vivo; conditions: rat CCI; intrathecal; summary in words
Summary of the method: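 Rats underwent chronic constriction injury and were tested at baseline, then on days 4 and 11 after surgery to confirm allodynia. After a pre-drug assessment, peptide was delivered intrathecally into the peri-spinal cerebrospinal fluid by the lumbar approach, at approximately 250 μM final in the intrathecal space. Vehicle was saline. Allodynia was reassessed 1, 3 and 24 h after injection.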

[12] = target: TLR4; conditions: read-out: KD of full-length MD2 binding to TLR4; cited from earlier work

Substance | inhibition of TLR4 signalling (NO production) [1] | cytotoxicity [2] | binding activity toward TLR4 (change in polarization) ([3]; TLR4 titrated, in words) | maximum polarization value ([3]; plateau upon addition of TLR4) | haemolysis [4] | inhibition of TLR2/TLR6 signalling (NO production) [5] | inhibition of TLR4 signalling, LPS antagonism [6] | inhibition of TLR1/2 signalling (NO production) [7] | abnormal behaviours after injection [8] | cytotoxicity [9] | cytotoxicity [10] | suppression of neuropathic pain in vivo (summary statement) [11] | Kd [12]
CRGSAAAYSFCAALAGA (disulfide 1-11 (inferred)) [MD2-III] | no inhibition on the TLR4 signaling; also recorded: no inhibitory effect on the TLR4 signaling | – | – | – | – | – | – | – | – | – | – | – | –
CRGSDDDYSFCRALKGE (disulfide 1-11 (inferred)) [MD2-I] | significant reduced signals of LPS-induced TLR4 activation; also recorded: selectively inhibits the NO production induced by LPS | little cytotoxicity | robust increase | approximately 0.25 | does not induce haemolysis | negligible inhibitory effects; also recorded: without affecting other homologous TLRs | abolishes TLR4 signalling by antagonizing its native ligand, lipopolysaccharide (LPS), binding to the TLR4/MD2 complex | negligible inhibitory effects; also recorded: without affecting other homologous TLRs | no abnormal behaviours were observed | little cytotoxicity | little cytotoxicity | moderate potency in an animal model; also recorded: able to suppress neuropathic pain in animal models; also recorded: could suppress neuropathic pain in vivo | –
full-length MD2: myeloid differentiation factor 2, accessory protein required for TLR4 activation | – | – | – | – | – | – | – | – | – | – | – | – | 12 nM
